Active and inactive are the calls of the source. The rule behind the calls is not given here.
Columns and labels:
Plasmodium falciparum [1] = experiment: Antimalarial activity against drug-sensitive Plasmodium falciparum 3D7 infected in human erythrocytes after 96 hrs by SYBR Green I-based fluorescence assay; type: functional, organism-based; conditions: 3D7, 96 h
Method in brief: (§1)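 Ring-stage cultures synchronized with 10% D-sorbitol, grown in O+ human erythrocytes in RPMI-1640 with HEPES, hypoxanthine, glucose, gentamycin and Albumax II under 5% CO2/5% O2/90% N2 at 37°C. Compounds in DMSO (<0.013%), serially diluted, added at 1% parasitemia, 2% hematocrit. Static 96 h incubation, then SYBR Green I lysis buffer for 1 h in dark. Fluorescence at ex 485/em 538 nm.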

Plasmodium falciparum [2] = experiment: Antimalarial activity against […] Plasmodium falciparum HB3 infected in human erythrocytes after 96 hrs by SYBR Green I-based fluorescence assay; type: functional, organism-based; conditions: HB3, 96 h; method in brief: as §1
Plasmodium falciparum [3] = experiment: Antimalarial activity against Plasmodium falciparum assessed as increase in 1N ring or trophozoite stage parasites at 2 times IC50 after 72 hrs by FITC-SYBR Green I-based flow cytometry; type: functional, organism-based
[4] = Selectivity index, ratio of GI50 for human HepG2 cells to IC50 for Plasmodium falciparum 3D7; type: functional
HepG2 = experiment: Cytotoxicity against human HepG2 cells after 48 hrs by lactate dehydrogenase assay; type: cell-based; conditions: hepg2, 48 h
Method in brief: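 HepG2 cells in DMEM with 10% heat-inactivated FBS, 37°C, 5% CO2. Cells pelleted at 250xg, supernatant LDH activity read colorimetrically as NADH at 450 nm after 30 min at room temperature. Duplicate, at least two biological repeats, mean ± S.E.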

Plasmodium falciparum [5] = experiment: Antimalarial activity against Plasmodium falciparum assessed as reduction in 2N schizont stage parasites at 2 times IC50 after 72 hrs by FITC-SYBR Green I-based flow cytometry; type: functional, organism-based
Plasmodium falciparum [6] = experiment: Antimalarial activity against antifolate-resistant Plasmodium falciparum W2 infected in human erythrocytes after 96 hrs by SYBR Green I-based fluorescence assay; type: functional, organism-based; conditions: W2, 96 h; method in brief: as §1
Plasmodium falciparum [7] = experiment: Antimalarial activity against Plasmodium falciparum 3D7 infected in human erythrocytes assessed as decrease in parasitemia at 2 times IC50 after 72 hrs by giemsa staining method; type: functional, organism-based
Method in brief: (§2)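 P. falciparum 3D7 in O+ human erythrocytes, treated at 2xIC50 for 72 h. Parasitemia scored microscopically on Giemsa-stained smears, counting 100 parasites per slide 10x, alongside SYBR Green I DNA quantitation. Parasitemia compared at 0 h and 72 h. Three independent experiments in triplicate, mean ± S.E.; Student t-test, P<0.05.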

Plasmodium falciparum [8] = experiment: Antimalarial activity against Plasmodium falciparum assessed as reduction in >2N schizont stage parasites at 2 times IC50 after 72 hrs by FITC-SYBR Green I-based flow cytometry; type: functional, organism-based
Plasmodium falciparum [9] = experiment: Resistance ratio of IC50 for Plasmodium falciparum W2 to IC50 for Plasmodium falciparum 3D7; type: functional
Method in brief: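 Ratio of W2 IC50 to 3D7 IC50, both from the 96 h SYBR Green I fluorescence assay.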

Plasmodium falciparum [10] = experiment: Antimalarial activity against Plasmodium falciparum assessed as inhibition of DNA replication at 2 times IC50 after 72 hrs by FITC-SYBR Green I-based flow cytometry; type: functional, organism-based
Plasmodium falciparum [11] = experiment: Cytostatic activity against Plasmodium falciparum 3D7 infected in human erythrocytes at 2 times IC50 after 72 hrs by giemsa staining method; type: functional, organism-based; method in brief: as §2
Trypanosoma brucei = experiment: Antitrypanosomal activity against Trypanosoma brucei; type: functional, organism-based
Plasmodium falciparum [12] = experiment: Antimalarial activity against Plasmodium falciparum 3D7 infected in human erythrocytes assessed as decrease in parasitemia at 2 times IC50 up to 72 hrs by SYBR Green I-based fluorescence assay in the presence of putrescine; type: functional, organism-based
Method in brief: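 Early-ring 3D7 cultures treated at 2xIC50 with 1 mM putrescine added after 24 h or 48 h, then incubated a further 24 or 48 h. Parasitemia followed over 72 h by SYBR Green I lysis fluorescence, as in the MSF assay. At least three biological repeats in duplicate, mean ± S.E.; two-way ANOVA, P<0.05.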

Plasmodium falciparum [13] = experiment: Antimalarial activity against Plasmodium falciparum assessed as inhibition of nuclear division measuring 1N ring or trophozoite stage parasites at 2 times IC50 after 72 hrs by FITC-SYBR Green I-based flow cytometry (reference value: 28 %); type: functional; parameters: scale not given: the % may be the effect or the level left
Plasmodium falciparum [14] = experiment: Antimalarial activity against Plasmodium falciparum assessed as inhibition of nuclear division measuring >2N schizont stage parasites at 2 times IC50 after 72 hrs by FITC-SYBR Green I-based flow cytometry (reference value: 34 %); type: functional; parameters: scale not given: the % may be the effect or the level left
Plasmodium falciparum [15] = experiment: Antimalarial activity against Plasmodium falciparum assessed as inhibition of nuclear division measuring 2N schizont stage parasites at 2 times IC50 after 72 hrs by FITC-SYBR Green I-based flow cytometry (reference value: 38 %); type: functional; parameters: scale not given: the % may be the effect or the level left

| SMILES | IC50 (Plasmodium falciparum [1]) [µM] | IC50 (Plasmodium falciparum [2]) [µM] | Activity (Plasmodium falciparum [3]) | GI50 (HepG2) [µM] | Activity (Plasmodium falciparum [5]) | IC50 (Plasmodium falciparum [6]) [µM] | Activity (Plasmodium falciparum [7]) | Activity (Plasmodium falciparum [8]) | DNA replication inhibition (active/inactive) (Plasmodium falciparum [10]) | further results |
| --- | --- | --- | --- | --- | --- | --- | --- | --- | --- | --- |
| O=C(NCCCNCCCCNCCCNC(=O)NCCC(c1ccccc1)c1ccccc1)NCCC(c1ccccc1)c1ccccc1 | 0.657 | 0.517 |  |  |  |  |  |  |  |  |
| O=C(NCCCNCCCCCCNCCCNC(=O)NCc1ccccc1)NCc1ccccc1 | 0.339 |  |  |  |  |  |  |  |  |  |
| Cl.Cl.O=C(NCCCNCCCCCCCNCCCNC(=O)NC(c1ccccc1)c1ccccc1)NC(c1ccccc1)c1ccccc1 | 0.131 |  | Active | > 200 | Active | 0.221 | Active | Active | Active | Selectivity Index [4]: >1500; Ratio IC50 (Plasmodium falciparum [9]): 1.7 |
| Cl.Cl.S=C(NCCCNCCCCCCNCCCNC(=S)NC(c1ccccc1)c1ccccc1)NC(c1ccccc1)c1ccccc1 | 0.211 |  | Active | > 200 | Active | 0.256 | Active | Active | Active | Selectivity Index [4]: >500; Ratio IC50 (Plasmodium falciparum [9]): 1.2 |
| Cl.Cl.O=C(NCCCNCCCCCCNCCCNC(=O)Nc1ccccc1)Nc1ccccc1 | 0.088 |  | Active | 619 | Active | 0.026 | Active | Active | Active | Selectivity Index [4]: 7038; Ratio IC50 (Plasmodium falciparum [9]): 0.3 |
| CCNC(=S)NCCCNCCCCCCNCCCNC(=S)NCC | 1.35 |  |  |  |  |  |  |  |  |  |
| CCCNC(=O)NCCCNCCCCCCNCCCNC(=O)NCCC | 14.1 |  |  |  |  |  |  |  |  |  |
| CC(=N)NCCCNCCCNCCCNC(C)=N | 147 | 110 |  |  |  |  |  |  |  |  |
| CCNC(=O)NCCCNCCCCCCNCCCNC(=O)NCC | > 15 |  |  |  |  |  |  |  |  |  |
| S=C(NCCCNCCCCNCCCNC(=S)NC(c1ccccc1)c1ccccc1)NC(c1ccccc1)c1ccccc1 | 0.433 | 0.317 |  |  |  |  |  |  |  |  |
| Cl.Cl.S=C(NCCCNCCCCNCCCNC(=S)NCc1ccccc1)NCc1ccccc1 | 0.355 |  | inactive | > 200 | inactive | 0.066 | inactive | inactive | inactive | Activity (Plasmodium falciparum [11]): Active; Selectivity Index [4]: >500; Ratio IC50 (Plasmodium falciparum [9]): 0.19 |
| N=C(NCCCNCCCCCCCNCCCNC(=N)NC(=N)NCCC(c1ccccc1)c1ccccc1)NC(=N)NCCC(c1ccccc1)c1ccccc1 | 0.298 | 0.224 |  |  |  |  |  |  |  | IC50 (Trypanosoma brucei): 0.09 µM |
| CC(=N)NCCCNCCCCNCCCNC(C)=N | 80 | 14.2 |  |  |  |  |  |  |  |  |
| S=C(NCCCNCCCCCCCNCCCNC(=S)NC(c1ccccc1)c1ccccc1)NC(c1ccccc1)c1ccccc1 | 0.641 | 0.138 |  |  |  |  |  |  |  |  |
| S=C(NCCCNCCCNCCCNC(=S)NCC(c1ccccc1)c1ccccc1)NCC(c1ccccc1)c1ccccc1 | 1.32 | 0.715 |  |  |  |  |  |  |  |  |
| S=C(NCCCNCCCCNCCCNC(=S)NCCC(c1ccccc1)c1ccccc1)NCCC(c1ccccc1)c1ccccc1 | 0.528 | 1.03 |  |  |  |  |  |  |  |  |
| Cl.Cl.S=C(NCCCNCCCCCCCNCCCNC(=S)NCC(c1ccccc1)c1ccccc1)NCC(c1ccccc1)c1ccccc1 | 0.405 |  | Active | 24.7 | Active | 0.183 | Active | Active | Active | Activity (Plasmodium falciparum [12]): Active; Activity (Plasmodium falciparum [13]): 78%; Activity (Plasmodium falciparum [14]): 2%; Activity (Plasmodium falciparum [15]): 20% |

| SMILES | IC50 (Plasmodium falciparum [1]) [µM] | IC50 (Plasmodium falciparum [2]) [µM] | Activity (Plasmodium falciparum [3]) | GI50 (HepG2) [µM] | Activity (Plasmodium falciparum [5]) | IC50 (Plasmodium falciparum [6]) [µM] | Activity (Plasmodium falciparum [7]) | Activity (Plasmodium falciparum [8]) | DNA replication inhibition (active/inactive) (Plasmodium falciparum [10]) | further results |
| --- | --- | --- | --- | --- | --- | --- | --- | --- | --- | --- |
| Cl.Cl.S=C(NCCCNCCCCCCNCCCNC(=S)NCc1ccccc1)NCc1ccccc1 | 0.106 |  | Active | > 200 | Active | 0.198 | Active | Active | Active | Selectivity Index [4]: >1500; Ratio IC50 (Plasmodium falciparum [9]): 1.9 |
| CCCNC(=S)NCCCNCCCCCCNCCCNC(=S)NCCC | 0.425 |  |  |  |  |  |  |  |  |  |
| O=C(NCCCNCCCCNCCCNC(=O)NC(c1ccccc1)c1ccccc1)NC(c1ccccc1)c1ccccc1 | 0.691 |  |  |  |  |  |  |  |  |  |
| Cl.Cl.O=C(NCCCNCCCCCCCNCCCNC(=O)NCC(c1ccccc1)c1ccccc1)NCC(c1ccccc1)c1ccccc1 | 0.1 |  | Active | 33.8 | Active | 0.14 | Active | Active | Active | Selectivity Index [4]: 338; Ratio IC50 (Plasmodium falciparum [9]): 1.4 |
| CC(=N)NCCCNCCCCCCCNCCCNC(C)=N |  | 70.3 |  |  |  |  |  |  |  |  |
| O=C(NCCCNCCCNCCCNC(=O)NCCC(c1ccccc1)c1ccccc1)NCCC(c1ccccc1)c1ccccc1 | 0.653 |  |  |  |  |  |  |  |  |  |
| Cl.Cl.S=C(NCCCNCCCCCCCNCCCNC(=S)NCCC(c1ccccc1)c1ccccc1)NCCC(c1ccccc1)c1ccccc1 | 0.253 | 0.256 | Active | 24.5 | Active | 0.147 | Active | Active | Active | Selectivity Index [4]: 97; Ratio IC50 (Plasmodium falciparum [9]): 0.58 |
| Cl.Cl.O=C(NCCCNCCCCCCCNCCCNC(=O)NCCC(c1ccccc1)c1ccccc1)NCCC(c1ccccc1)c1ccccc1 | 0.144 | 0.2 | Active | 23.9 | Active | 0.163 | Active | Active | Active | Selectivity Index [4]: 166; Ratio IC50 (Plasmodium falciparum [9]): 1.13 |
| S=C(NCCCNCCCNCCCNC(=S)NCCC(c1ccccc1)c1ccccc1)NCCC(c1ccccc1)c1ccccc1 | 1.43 | 1.64 |  |  |  |  |  |  |  |  |
| O=C(NCCCNCCCCNCCCNC(=O)NCC(c1ccccc1)c1ccccc1)NCC(c1ccccc1)c1ccccc1 | 0.408 |  |  |  |  |  |  |  |  |  |
| S=C(NCCCNCCCNCCCNC(=S)NC(c1ccccc1)c1ccccc1)NC(c1ccccc1)c1ccccc1 | 1.08 | 0.766 |  |  |  |  |  |  |  |  |
| S=C(NCCCNCCCCCCNCCCNC(=S)Nc1ccccc1)Nc1ccccc1 | 0.846 |  |  |  |  |  |  |  |  |  |
| S=C(NCCCNCCCCCCNCCCNC(=S)NCC(c1ccccc1)c1ccccc1)NCC(c1ccccc1)c1ccccc1 | 0.436 |  |  |  |  |  |  |  |  |  |
| S=C(NCCCNCCCCCCNCCCNC(=S)NCCC(c1ccccc1)c1ccccc1)NCCC(c1ccccc1)c1ccccc1 | 0.31 |  |  |  |  |  |  |  |  |  |
| S=C(NCCCNCCCCNCCCNC(=S)NCC(c1ccccc1)c1ccccc1)NCC(c1ccccc1)c1ccccc1 | 0.329 | 0.17 | Active | 18.9 | Active | 0.2 | Active | Active | Active |  |
| O=C(NCCCNCCCCNCCCNC(=O)NCc1ccccc1)NCc1ccccc1 | 3.48 | > 1 |  |  |  |  |  |  |  |  |

From ChEMBL document CHEMBL1828516, “Discovery of novel alkylated (bis)urea and (bis)thiourea polyamine analogues with potent antimalarial activities” (J Med Chem, 2011)
